According to ChEMBL document CHEMBL1138456 (J Med Chem, 2009):
In brackets after ≈: the same amount, converted by molar mass.

What was measured:
[1] = Chemical stability assessed as half life at pH 2 by HPLC; type: physicochemical; details: buffer
[2] = Stability assessed as half life at pH 8.0 in presence of calf intestine alkaline phosphatase; type: ADME, tissue-based; details: cattle
In short: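 Prodrug in 50 mM sodium phosphate pH 7.4 was incubated with calf intestinal alkaline phosphatase (0.000125 units/µL) in 10 mM Tris pH 8.0 at 37 °C for 30 min. Reactions were quenched with NaCl and MeOH/acetonitrile, held on ice for 30 min and centrifuged. Dephosphorylation half-life is in minutes.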

[3] = Aqueous solubility in water by shake flask method; type: physicochemical
In short: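 Solubility: about 5 mg solid per 1 mL deionized water, unbuffered, in triplicate. Samples were vortexed, sonicated and protected from light, then tumbled at 25 °C for 1 day. They were centrifuged, filtered and diluted, and analyzed by HPLC with UV detection at 215 nm.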

[4] = Clearance in rat at 5 mg/kg, iv; type: ADME, organism-based; design: dose 5 mg/kg, route intravenous; details: in vivo
[5] = Half life in rat at 5 mg/kg, iv; type: ADME, organism-based; design: dose 5 mg/kg, route intravenous; details: in vivo
[6] = Chemical stability assessed as half life at pH 7.4 by HPLC; type: physicochemical; details: buffer
[7] = Chemical stability assessed as half life at pH 9 by HPLC; type: physicochemical; details: buffer
[8] = Chemical stability assessed as half life at pH 5 by HPLC; type: physicochemical; details: buffer
[9] = Cmax in Sprague-Dawley rat plasma at 5 mg/kg, po coadministered with RTV; type: ADME, organism-based; design: dose 5 mg/kg, route oral
In short: (§1)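 Male Sprague-Dawley-derived rats (0.25-0.35 kg, n = 3) were given oral gavage doses equivalent to 5 mg/kg parent (5 mg equiv/kg). Prodrugs were given in 5% dextrose in water. Parents were given in ethanol/propylene glycol formulation. For LPV species, a 5 mg/kg RTV gavage dose was given first. Plasma was analyzed by reversed-phase HPLC with an internal standard. Cmax is in µg/mL and AUC in µg·h/mL.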

[10] = AUC in Sprague-Dawley rat plasma at 5 mg/kg, po coadministered with RTV; type: ADME, organism-based; design: dose 5 mg/kg, route oral; in short: as §1
[11] = Cmax in po dosed Beagle dog at dose molar equivalent to 5 mg/kg RTV coadministered with LPV dosed as 5% dextrose containing solution; type: ADME, organism-based, Canis lupus familiaris; design: dose 5 mg/kg, route oral; details: in vivo
In short: (§2)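 Male and female beagle dogs (8-12 kg, n = 3) were dosed orally at 5 mg equiv/kg of parent. Parents were dissolved in 5% dextrose with 20% ethanol, 30% propylene glycol and 2 equiv methanesulfonic acid. Prodrugs were dissolved in 5% dextrose. Plasma was measured by reversed-phase HPLC with an internal standard. Cmax is in µg/mL and AUC in µg·h/mL.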

[12] = Cmax in po dosed Beagle dog at dose molar equivalent to 5 mg/kg RTV coadministered with LPV-OMP dosed as 5% dextrose containing solution; type: ADME, organism-based, Canis lupus familiaris; design: dose 5 mg/kg, route oral; details: in vivo; in short: as §2
[13] = AUC in po dosed Beagle dog at dose molar equivalent to 5 mg/kg RTV coadministered with LPV dosed as 5% dextrose containing solution; type: ADME, organism-based, Canis lupus familiaris; design: dose 5 mg/kg, route oral; details: plasma; in short: as §2
Rattus norvegicus = experiment: AUC in Sprague-Dawley rat plasma at 5 mg/kg, po; type: ADME, organism-based; design: dose 5 mg/kg, route oral; details: in vivo; in short: as §1
[14] = AUC in po dosed Beagle dog at dose molar equivalent to 5 mg/kg RTV coadministered with LPV-OMP dosed as 5% dextrose containing solution; type: ADME, organism-based, Canis lupus familiaris; design: dose 5 mg/kg, route oral; details: plasma; in short: as §2

SMILES	half-life [1] [min]	half-life [2] [min]	solubility thermodynamic [3] [µg/mL]	also measured
CC(C)c1nc(CN(C)C(=O)N[C@H](C(=O)N[C@@H](Cc2ccccc2)C[C@H](OCOP(=O)([O-])[O-])[C@H](Cc2ccccc2)NC(=O)OCc2cncs2)C(C)C)cs1.[Na+].[Na+]	516	7	> 5000	–
Cc1cccc(C)c1OCC(=O)N[C@@H](Cc1ccccc1)[C@H](C[C@H](Cc1ccccc1)NC(=O)[C@H](C(C)C)N1CCCNC1=O)OCOP(=O)([O-])[O-].[Na+].[Na+]	468	13.9	> 5000	–
CC(C)c1nc(CN(C)C(=O)N[C@H](C(=O)N[C@@H](Cc2ccccc2)C[C@H](OP(=O)([O-])[O-])[C@H](Cc2ccccc2)NC(=O)OCc2cncs2)C(C)C)cs1.[Na+].[Na+]	–	–	–	clearance [4]: 43 mL/min/kg; half-life [5]: 13.8 min
CCCC(O[C@@H](C[C@H](Cc1ccccc1)NC(=O)[C@@H](NC(=O)N(C)Cc1csc(C(C)C)n1)C(C)C)[C@H](Cc1ccccc1)NC(=O)OCc1cncs1)OP(=O)([O-])[O-].[Na+].[Na+] (stereo not given in full)	–	31.7	–	–
CC(O[C@@H](C[C@H](Cc1ccccc1)NC(=O)[C@@H](NC(=O)N(C)Cc1csc(C(C)C)n1)C(C)C)[C@H](Cc1ccccc1)NC(=O)OCc1cncs1)OP(=O)([O-])[O-].[Na+].[Na+] (stereo not given in full)	< 15	14.8	> 5000	half-life [6]: 12 days; half-life [7]: > 100 days; half-life [8]: 76 min
CC(C)c1nc(CN(C)C(=O)N[C@H](C(=O)N[C@@H](Cc2ccccc2)C[C@H](OC(OP(=O)([O-])[O-])C(C)C)[C@H](Cc2ccccc2)NC(=O)OCc2cncs2)C(C)C)cs1.[Na+].[Na+] (stereo not given in full)	–	> 30	–	–
Cc1cccc(C)c1OCC(=O)N[C@@H](Cc1ccccc1)[C@H](C[C@H](Cc1ccccc1)NC(=O)[C@H](C(C)C)N1CCCNC1=O)OC(C)OP(=O)([O-])[O-].[Na+].[Na+] (stereo not given in full)	< 15	20.4	> 5000	half-life [6]: 19 days; half-life [7]: > 100 days; half-life [8]: 133 min
Cc1cccc(C)c1OCC(=O)N[C@@H](Cc1ccccc1)[C@@H](O)C[C@H](Cc1ccccc1)NC(=O)[C@H](C(C)C)N1CCCNC1=O [LOPINAVIR]	–	–	7 (≈ 11.1 µM)	Cmax [9]: 1550 ng/mL; AUC [10]: 9280 ng·h/mL
CC(C)c1nc(CN(C)C(=O)N[C@H](C(=O)N[C@@H](Cc2ccccc2)C[C@H](O)[C@H](Cc2ccccc2)NC(=O)OCc2cncs2)C(C)C)cs1 [RITONAVIR]	–	–	–	Cmax [11]: 1320 ng/mL; Cmax [12]: 2130 ng/mL; AUC [13]: 2190 ng·h/mL; AUC (Rattus norvegicus): 3530 ng·h/mL; AUC [14]: 4430 ng·h/mL
